This is an account of results in ChEMBL document CHEMBL1124194, “Enantioselectivity of muscarinic antagonists. Isomeric 2-cyclohexyl-2-phenyl-5-[(dimethylamino)methyl]-1,3-oxathiolane methiodides” (J Med Chem, 1988).

What all share (type): ADME, organism-based
The species named for assay [1] is Cavia porcellus. Description: Tested for antimuscarinic potency on guinea pig heart rate. Conditions: for Kb: Cavia porcellus, Heart, read-out: pA2 (converted). The procedure, abridged:
(§1)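 Guinea pig heart (force and rate) antagonism of carbachol as agonist; pA2 from Schild plot with slope constrained to 1; six to eight replications. Where an antagonist lowered the carbachol maximum at 1×10^-5 M, −log Kb was instead calculated from log(Dr − 1) = log[ant.] − log Kb at a single antagonist concentration of 3×10^-6 M.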

For assay [2], the species on record is Rattus norvegicus. In words: Tested for antimuscarinic potency on rat bladder. To be noted: for Kb: Rattus norvegicus, read-out: pA2 (converted).
For assay [3], the species on record is Cavia porcellus. In words: Tested for antimuscarinic potency on guinea pig heart force. To be noted: for Kb: Cavia porcellus, Heart, read-out: pA2 (converted). The gist of the method:
as §1

Assay [4] is filed under the species Cavia porcellus. In words: Tested for antimuscarinic potency on guinea pig ileum. To be noted: for Kb: Cavia porcellus, Ileum, read-out: pA2 (converted).

By pA2 is commonly meant a measure of antagonist potency on a negative log scale. A lower pA2 goes with a weaker antagonist.

Consider `C[N+](C)(C)C[C@@H]1CS[C@@](c2ccccc2)(C2CCCCC2)O1.[I-]` (stereo in doubt; (-)4), for which the pA2 in assay [1] was found to be 7.99; in assay [2] it was 7.45; in assay [3], 8.16; in assay [4], 7.86.
Consider `C[N+](C)(C)C[C@@H]1CS[C@@](c2ccccc2)(C2CCCCC2)O1.[I-]` (racemic), for which the pA2 in assay [1] was found to be 7.91; in assay [2] it was 8.22; in assay [3] it was 8.13; in assay [4], 8.38.
In the case of `CN(C)C[C@@H]1CS[C@@](c2ccccc2)(C2CCCCC2)O1` (racemic), the Kb in assay [1] was 0.162 µM; in assay [2] it was 0.123 µM; in assay [3] it was 0.263 µM; in assay [4], 0.0372 µM.
Regarding `CN1[C@@H]2CC[C@H]1C[C@@H](OC(=O)C(CO)c1ccccc1)C2` (stereo partly drawn) [ATROPINE], the Kb in assay [2] is 0.00129 µM.
Consider `C[N+](C)(C)C[C@@H]1CS[C@](c2ccccc2)(C2CCCCC2)O1.[I-]` (racemic), for which the Kb in assay [1] is 0.00724 µM; in assay [3], 0.00776 µM. Further, the pA2 in assay [2] is given as 8.05; in assay [4], 8.26.
On to `C[N+](C)(C)C[C@@H]1CS[C@](c2ccccc2)(C2CCCCC2)O1.[I-]` (stereo in doubt; (-)2), for which the pA2 turned out to be 8.06 in assay [1], 7.61 in assay [2], 8.07 in assay [3] and 7.86 in assay [4].
The matching figures for `C[N+](C)(C)C[C@@H]1CS[C@@](c2ccccc2)(C2CCCCC2)O1.[I-]` (stereo in doubt; (+)4): 8.35, 8.58, 8.47 and 8.79.
The corresponding values for `C[N+](C)(C)C[C@@H]1CS[C@](c2ccccc2)(C2CCCCC2)O1.[I-]` (stereo in doubt; (+)-2) are 8.05, 8.29, 8.1 and 8.57.
In the case of `CN(C)C[C@@H]1CS[C@](c2ccccc2)(C2CCCCC2)O1` (racemic), the Kb is 0.0372 µM in assay [1], 0.0447 µM in assay [2], 0.0331 µM in assay [3] and 0.012 µM in assay [4].
